Assay results reported in ChEMBL document CHEMBL5724801, “EUbOPEN Chemogenomics Library - Multiplex” (2024).
Values joined by “and” are separate entries in the source; they are usually repeats but may differ in a detail not shown here. Equal values may be shown once.

Tested on: U2OS
Assay: Multiplex assay against U2OS
Format: toxicity, cell-based
Conditions: human
Summary of the method: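 Phenotypes for tubulin, mitochondrial mass and membrane permeability are expressed as per cents of healthy-nucleus cells. Cells were stained live at seeding with Hoechst33342, BioTracker Green Microtubule Cytoskeleton Dye, MitoTracker Red and Annexin V Alexa Fluor 680, then imaged after compound addition on a CQ1 microscope at 37°C and 5% CO2. Machine-learning gating in CellPathfinder separated Hoechst high-intensity objects from normal cells, divided normal cells by nuclear state (healthy, pyknosed, fragmented) and divided pyknosed cells into mitotic or apoptotic.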

[1] = 12 h, 1 µM, compound concentration 1 uM
[2] = 12 h, 10 µM, compound concentration 10 uM
[3] = 24 h, 1 µM, compound concentration 1 uM
[4] = 24 h, 10 µM, compound concentration 10 uM
[5] = 48 h, 1 µM, compound concentration 1 uM
[6] = 48 h, 10 µM, compound concentration 10 uM

Q: How did the “Population Apoptotic (%)” value [1] turn out when `COc1cc(C(=O)N2CC[C@@H](O)[C@@H](N)C2)cc2nc(-c3cc4ccccc4n3CC3CC3)n(C)c12.Cl` was run?
A: 50% and 75%

Q: What about the “Population Fragmented Nuclei (%)” value [1] of the same molecule?
A: 32% and 15%

Q: And the “Population Healthy Nuclei (%)” value [1]?
A: 53% and 75%

Q: What about the “Population Hoechst High Intensity Objects (%)” value [1] of the same molecule?
A: 4% and 1%

Q: What about the “Population Membrane Permeable-Phenotype (%)” value [1] of the same molecule?
A: 38% and 20%

Q: And the “Population Mitochondria Different-Phenotype (%)” value [1]?
A: 16% and 18%

Q: What about the “Population Mitotic Cells (%)” value [1] of the same molecule?
A: 50% and 25%

Q: What about the “Population Normal (%)” value [1] of the same molecule?
A: 95% and 98%

Q: And the “Population Pyknosed Nuclei (%)” value [1]?
A: 14% and 8%

Q: And the “Population Tubulin-Different-Phenotype (%)” value [1]?
A: 29% and 15%

Q: What about the “Total Cell Count” value [1] of the same molecule?
A: 223 and 92

Q: And the “Population Apoptotic (%)” value [2]?
A: 68% and 56%

Q: What about the “Population Fragmented Nuclei (%)” value [2] of the same molecule?
A: 23% and 16%

Q: What about the “Population Healthy Nuclei (%)” value [2] of the same molecule?
A: 38% and 61%

Q: What about the “Population Hoechst High Intensity Objects (%)” value [2] of the same molecule?
A: 6% and 5%

Q: What about the “Population Membrane Permeable-Phenotype (%)” value [2] of the same molecule?
A: 75% and 79%

Q: What about the “Population Mitochondria Different-Phenotype (%)” value [2] of the same molecule?
A: 88% and 91%

Q: What about the “Population Mitotic Cells (%)” value [2] of the same molecule?
A: 31% and 44%

Q: And the “Population Normal (%)” value [2]?
A: 93% and 94%

Q: What about the “Population Pyknosed Nuclei (%)” value [2] of the same molecule?
A: 37% and 22%

Q: And the “Population Tubulin-Different-Phenotype (%)” value [2]?
A: 96% and 94%

Q: What about the “Total Cell Count” value [2] of the same molecule?
A: 208 and 120

Q: And the “Population Apoptotic (%)” value [3]?
A: 78% and 75%

Q: And the “Population Fragmented Nuclei (%)” value [3]?
A: 28% and 18%

Q: What about the “Population Healthy Nuclei (%)” value [3] of the same molecule?
A: 54% and 69%

Q: And the “Population Hoechst High Intensity Objects (%)” value [3]?
A: 3% and 2%

Q: What about the “Population Membrane Permeable-Phenotype (%)” value [3] of the same molecule?
A: 19% and 17%

Q: And the “Population Mitochondria Different-Phenotype (%)” value [3]?
A: 14% and 18%

Q: What about the “Population Mitotic Cells (%)” value [3] of the same molecule?
A: 21% and 25%

Q: What about the “Population Normal (%)” value [3] of the same molecule?
A: 96% and 97%

Q: What about the “Population Pyknosed Nuclei (%)” value [3] of the same molecule?
A: 17% and 11%

Q: What about the “Population Tubulin-Different-Phenotype (%)” value [3] of the same molecule?
A: 12% and 17%

Q: And the “Total Cell Count” value [3]?
A: 243 and 109

Q: And the “Population Apoptotic (%)” value [4]?
A: 84% and 71%

Q: What about the “Population Fragmented Nuclei (%)” value [4] of the same molecule?
A: 25% and 26%

Q: What about the “Population Healthy Nuclei (%)” value [4] of the same molecule?
A: 35% and 48%

Q: What about the “Population Hoechst High Intensity Objects (%)” value [4] of the same molecule?
A: 4%

Q: What about the “Population Membrane Permeable-Phenotype (%)” value [4] of the same molecule?
A: 57% and 50%

Q: What about the “Population Mitochondria Different-Phenotype (%)” value [4] of the same molecule?
A: 88% and 85%

Q: And the “Population Mitotic Cells (%)” value [4]?
A: 15% and 28%

Q: What about the “Population Normal (%)” value [4] of the same molecule?
A: 95%

Q: And the “Population Pyknosed Nuclei (%)” value [4]?
A: 38% and 25%

Q: What about the “Population Tubulin-Different-Phenotype (%)” value [4] of the same molecule?
A: 78% and 90%

Q: And the “Total Cell Count” value [4]?
A: 222 and 133

Q: What about the “Population Apoptotic (%)” value [5] of the same molecule?
A: 82% and 76%

Q: And the “Population Fragmented Nuclei (%)” value [5]?
A: 23%

Q: And the “Population Healthy Nuclei (%)” value [5]?
A: 61%

Q: What about the “Population Hoechst High Intensity Objects (%)” value [5] of the same molecule?
A: 2%

Q: And the “Population Membrane Permeable-Phenotype (%)” value [5]?
A: 9% and 17%

Q: What about the “Population Mitochondria Different-Phenotype (%)” value [5] of the same molecule?
A: 5% and 11%

Q: What about the “Population Mitotic Cells (%)” value [5] of the same molecule?
A: 17% and 23%

Q: What about the “Population Normal (%)” value [5] of the same molecule?
A: 97%

Q: And the “Population Pyknosed Nuclei (%)” value [5]?
A: 15% and 14%

Q: What about the “Population Tubulin-Different-Phenotype (%)” value [5] of the same molecule?
A: 5% and 12%

Q: And the “Total Cell Count” value [5]?
A: 304 and 149

Q: And the “Population Apoptotic (%)” value [6]?
A: 88% and 92%

Q: And the “Population Fragmented Nuclei (%)” value [6]?
A: 29% and 30%

Q: What about the “Population Healthy Nuclei (%)” value [6] of the same molecule?
A: 35%

Q: What about the “Population Hoechst High Intensity Objects (%)” value [6] of the same molecule?
A: 12% and 6%

Q: And the “Population Membrane Permeable-Phenotype (%)” value [6]?
A: 47%

Q: And the “Population Mitochondria Different-Phenotype (%)” value [6]?
A: 65% and 84%

Q: And the “Population Mitotic Cells (%)” value [6]?
A: 11% and 7%

Q: And the “Population Normal (%)” value [6]?
A: 87% and 93%

Q: And the “Population Pyknosed Nuclei (%)” value [6]?
A: 35% and 34%

Q: What about the “Population Tubulin-Different-Phenotype (%)” value [6] of the same molecule?
A: 62% and 75%

Q: What about the “Total Cell Count” value [6] of the same molecule?
A: 232 and 131

Q: Which “Population Apoptotic (%)” value [1] does the source give for `CN(C)CCCc1cc(C(=O)Nc2ccc(-c3ccncc3)cc2)ccc1O.Cl.Cl` here?
A: 89% and 100%

Q: And the “Population Fragmented Nuclei (%)” value [1]?
A: 29% and 10%

Q: What about the “Population Healthy Nuclei (%)” value [1] of the same molecule?
A: 60% and 75%

Q: And the “Population Hoechst High Intensity Objects (%)” value [1]?
A: 2% and 0%

Q: And the “Population Membrane Permeable-Phenotype (%)” value [1]?
A: 6% and 2%

Q: And the “Population Mitochondria Different-Phenotype (%)” value [1]?
A: 0% and 1%

Q: And the “Population Mitotic Cells (%)” value [1]?
A: 10% and 0%

Q: And the “Population Normal (%)” value [1]?
A: 97% and 99%

Q: What about the “Population Pyknosed Nuclei (%)” value [1] of the same molecule?
A: 9% and 13%

Q: What about the “Population Tubulin-Different-Phenotype (%)” value [1] of the same molecule?
A: 3% and 0%

Q: What about the “Total Cell Count” value [1] of the same molecule?
A: 199 and 124

Q: What about the “Population Apoptotic (%)” value [2] of the same molecule?
A: 77% and 42%

Q: What about the “Population Fragmented Nuclei (%)” value [2] of the same molecule?
A: 28% and 24%

Q: What about the “Population Healthy Nuclei (%)” value [2] of the same molecule?
A: 62% and 63%

Q: What about the “Population Hoechst High Intensity Objects (%)” value [2] of the same molecule?
A: 4% and 1%

Q: What about the “Population Membrane Permeable-Phenotype (%)” value [2] of the same molecule?
A: 7% and 4%

Q: And the “Population Mitochondria Different-Phenotype (%)” value [2]?
A: 1% and 8%

Q: And the “Population Mitotic Cells (%)” value [2]?
A: 22% and 57%

Q: What about the “Population Normal (%)” value [2] of the same molecule?
A: 95% and 98%

Q: What about the “Population Pyknosed Nuclei (%)” value [2] of the same molecule?
A: 9% and 12%

Q: And the “Population Tubulin-Different-Phenotype (%)” value [2]?
A: 2%

Q: And the “Total Cell Count” value [2]?
A: 237 and 113

Q: And the “Population Apoptotic (%)” value [3]?
A: 100% and 94%

Q: What about the “Population Fragmented Nuclei (%)” value [3] of the same molecule?
A: 28% and 11%

Q: And the “Population Healthy Nuclei (%)” value [3]?
A: 65% and 77%

Q: And the “Population Hoechst High Intensity Objects (%)” value [3]?
A: 2% and 4%

Q: And the “Population Membrane Permeable-Phenotype (%)” value [3]?
A: 5% and 7%

Q: And the “Population Mitochondria Different-Phenotype (%)” value [3]?
A: 2% and 5%

Q: And the “Population Mitotic Cells (%)” value [3]?
A: 0% and 5%

Q: What about the “Population Normal (%)” value [3] of the same molecule?
A: 97% and 95%

Q: What about the “Population Pyknosed Nuclei (%)” value [3] of the same molecule?
A: 6% and 11%

Q: And the “Population Tubulin-Different-Phenotype (%)” value [3]?
A: 3% and 5%

Q: What about the “Total Cell Count” value [3] of the same molecule?
A: 247 and 178

Q: And the “Population Apoptotic (%)” value [4]?
A: 72% and 66%

Q: And the “Population Fragmented Nuclei (%)” value [4]?
A: 28% and 21%

Q: What about the “Population Healthy Nuclei (%)” value [4] of the same molecule?
A: 58% and 63%

Q: And the “Population Hoechst High Intensity Objects (%)” value [4]?
A: 4% and 0%

Q: What about the “Population Membrane Permeable-Phenotype (%)” value [4] of the same molecule?
A: 6% and 4%

Q: What about the “Population Mitochondria Different-Phenotype (%)” value [4] of the same molecule?
A: 3% and 8%

Q: And the “Population Mitotic Cells (%)” value [4]?
A: 27% and 33%

Q: And the “Population Normal (%)” value [4]?
A: 95% and 100%

Q: And the “Population Pyknosed Nuclei (%)” value [4]?
A: 13% and 15%

Q: And the “Population Tubulin-Different-Phenotype (%)” value [4]?
A: 1% and 2%

Q: What about the “Total Cell Count” value [4] of the same molecule?
A: 257 and 118

Q: What about the “Population Apoptotic (%)” value [5] of the same molecule?
A: 88% and 93%

Q: What about the “Population Fragmented Nuclei (%)” value [5] of the same molecule?
A: 25% and 15%

Q: And the “Population Healthy Nuclei (%)” value [5]?
A: 69% and 71%

Q: What about the “Population Hoechst High Intensity Objects (%)” value [5] of the same molecule?
A: 3%

Q: And the “Population Membrane Permeable-Phenotype (%)” value [5]?
A: 5% and 7%

Q: What about the “Population Mitochondria Different-Phenotype (%)” value [5] of the same molecule?
A: 3%

Q: And the “Population Mitotic Cells (%)” value [5]?
A: 11% and 6%

Q: What about the “Population Normal (%)” value [5] of the same molecule?
A: 96%

Q: And the “Population Pyknosed Nuclei (%)” value [5]?
A: 5% and 13%

Q: And the “Population Tubulin-Different-Phenotype (%)” value [5]?
A: 3% and 4%

Q: What about the “Total Cell Count” value [5] of the same molecule?
A: 338 and 259

Q: What about the “Population Apoptotic (%)” value [6] of the same molecule?
A: 74% and 68%

Q: What about the “Population Fragmented Nuclei (%)” value [6] of the same molecule?
A: 25% and 20%

Q: What about the “Population Healthy Nuclei (%)” value [6] of the same molecule?
A: 61% and 63%

Q: What about the “Population Hoechst High Intensity Objects (%)” value [6] of the same molecule?
A: 5% and 4%

Q: What about the “Population Membrane Permeable-Phenotype (%)” value [6] of the same molecule?
A: 5% and 13%

Q: And the “Population Mitochondria Different-Phenotype (%)” value [6]?
A: 3% and 8%

Q: And the “Population Mitotic Cells (%)” value [6]?
A: 25% and 32%

Q: And the “Population Normal (%)” value [6]?
A: 94% and 95%

Q: What about the “Population Pyknosed Nuclei (%)” value [6] of the same molecule?
A: 12% and 16%

Q: And the “Population Tubulin-Different-Phenotype (%)” value [6]?
A: 5% and 9%

Q: And the “Total Cell Count” value [6]?
A: 352 and 160
